Compound activity: PubChem BioAssay, The Scripps Research Institute Molecular Screening Center
CHRM4 agonist: agonists of human muscarinic M4 receptor (CHRM4); P08173; CHO-K1 hM4/Gqi5, Fluo-8 calcium fluorescence; vehicle 0%, full acetylcholine response 100%; activation, % at 3 µM; actives 0.14% (n = 360,000);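 active = activation above the run mean over all test wells plus 3 SD, cut at about 32% in these data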;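 also: peak over basal fluorescence ratio per well then scaled between controls; 0% = DMSO wells and 100% = acetylcholine at EC100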
M5 PAM: CHRM5 positive allosteric modulation | CHO-K1 hM5, Fluo-8 calcium, ACh EC20 PAM; 0% = ACh EC20, 100% = ACh EC100 | activation, % at 3 µM | AID 624038 | actives 0.3% (n = 360,000) | P08912;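 active = activation above the run cutoff, the mean activation of all test compounds plus 3 SD, cut at about 18% in these data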
Target sequence (P08912 whole entry, looked up): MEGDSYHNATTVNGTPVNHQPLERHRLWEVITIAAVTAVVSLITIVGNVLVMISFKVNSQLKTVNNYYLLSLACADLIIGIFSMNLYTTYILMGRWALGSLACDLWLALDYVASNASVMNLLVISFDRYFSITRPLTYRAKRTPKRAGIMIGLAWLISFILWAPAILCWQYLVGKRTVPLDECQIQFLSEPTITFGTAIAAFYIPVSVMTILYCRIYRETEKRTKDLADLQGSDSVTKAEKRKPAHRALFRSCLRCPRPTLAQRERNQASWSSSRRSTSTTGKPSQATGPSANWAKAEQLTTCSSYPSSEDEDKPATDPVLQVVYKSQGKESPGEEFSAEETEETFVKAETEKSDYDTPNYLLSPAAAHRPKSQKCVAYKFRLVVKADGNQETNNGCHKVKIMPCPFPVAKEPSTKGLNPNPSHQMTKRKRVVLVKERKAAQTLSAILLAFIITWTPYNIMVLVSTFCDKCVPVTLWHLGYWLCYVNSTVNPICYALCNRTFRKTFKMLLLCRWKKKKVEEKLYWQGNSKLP
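Assay system: CHO-K1 hM5 cells / Incubation: Fluo-8 loading 80 min at 37 °C plus 30 min room temperature / Technique: Fluo-8 calcium dye fluorescence, kinetic read / Repeats: single replicate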
CHRM4 antagonist: blocks acetylcholine activation of human M4 receptor | CHO-hM4 cells, ACh EC80, Fluo-8 calcium fluorescence | actives 0.73% (n = 360,000) | inhibition, % at 3 µM | P08173;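 active = inhibition above its plate's cutoff, the mean inhibition of sample wells plus 3 SD, cut at about 27% in these data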;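 also: 0% = acetylcholine EC80 with DMSO and 100% = DMSO without agonist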
M5 ag: CHRM5 agonism in calcium assay; P08912; CHO-K1 hM5 cells, Fluo-8 calcium fluorescence; 0% DMSO wells, 100% maximal acetylcholine response; activation, % at 3 µM; actives 0.19% (n = 360,000); AID 624037;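 active = activation above the run's mean over test compounds plus 3 SD, cut at about 23% in these data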;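 also: signal is peak over basal fluorescence ratio across the kinetic read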
CHRM4 PAM: positive allosteric modulators of human muscarinic M4 receptor | P08173 | CHO-K1 hM4/Gqi5, Fluo-8 calcium fluorescence, ACh EC20; 0% = ACh EC20, 100% = maximal ACh | activation, % at 3 µM | actives 0.4% (n = 360,000) | AID 624126;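 active = activation above its plate's cutoff, the mean activation of sample wells plus 3 SD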
CHRM5 antagonist: CHRM5 antagonism in calcium assay | P08912 | CHO-hM5 cells, Fluo-8 calcium fluorescence, ACh EC80 | inhibition, % at 3 µM | actives 0.59% (n = 360,000) | AID 624040;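 active = inhibition above a per-plate cutoff, the mean of that plate's test compounds plus 3 SD, cut at about 27% in these data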;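 also: 0% = acetylcholine EC80 with DMSO and 100% = DMSO without agonist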
Starred values were filed as active, the others as inactive. Most compounds without a hit are left out; they make up all but 1.8% or so of the library.

SMILES	CHRM4 agonist	M5 PAM	CHRM4 antagonist	M5 ag	CHRM4 PAM	CHRM5 antagonist
Cc1ccc(NC(=O)C2CCN(S(=O)(=O)c3ccc4c(c3)NC(=O)C(C)S4)CC2)cc1C (stereo not given)	13.9	-13.4	19.7	-2.8	-14.0	36.4*
c1coc(CN(Cc2ccco2)c2ncnc3c2oc2ccccc23)c1	7.3	-22.5	36.8*	4.0	-23.1	31.5*
S=C1NC[C@H](Cc2ccccc2)N1CC1CCN(CCCC2CCCC2)CC1	7.7	-15.1	42.4*	-1.6	-14.9	13.9
Cc1cccn2c(=O)c(/C=C(\C#N)C(N)=O)c(N3CCN(Cc4ccc5c(c4)OCO5)CC3)nc12	6.5	1.9	39.8*	-6.8	-19.9	-13.4
CCOc1ccc(C(=O)Nc2cc(-c3nc4ccccc4[nH]3)ccc2C)cc1[N+](=O)[O-]	6.3	-2.1	-1.4	-4.2	7.3	0.5
O=C(NCc1ccccc1F)c1ccc(S(=O)(=O)N2CCCC2)cc1	3.7	1.7	-12.4	0.0	2.8	-2.5
COc1ccccc1C(CNC(=O)c1cccc(S(=O)(=O)Nc2ccc(C)cc2)c1)N1CCCC1 (stereo not given)	2.2	-33.4	19.0	-10.4	-9.3	27.5*
COCCNc1nc(NCc2ccccc2OC)c2sccc2n1	13.9	-9.6	-16.4	2.3	-1.0	4.1
COc1cc(/C=N\NC(=O)CC(=O)NCCc2ccccc2)ccc1O	0.9	-4.7	-8.3	-1.7	-0.6	-1.5
COc1cccc(C2CC(=O)N3CN(c4ccccc4F)CSC3=C2C#N)c1 (stereo not given)	-0.1	-4.4	3.9	2.6	-2.9	3.3
O=C1NC2(Nc3ccccc31)C(=O)Nc1ccc(Br)cc12 (stereo not given)	0.4	-30.4	-3.0	-14.9	-1.1	98.5*
CC1CCCCC1n1c(-c2cccnc2)n[nH]c1=S (stereo not given)	1.3	3.2	-10.3	-14.7	6.6	-6.0
CCOC(=O)c1c(C)[nH]c(C(=O)CN2C(=O)NC(C)(c3ccc(C)cc3)C2=O)c1C (stereo not given)	21.0	1.8	-2.5	27.3*	8.6	4.9
CCN(CC)c1ccc(S(=O)(=O)N2CCOCC2)cc1NC(=O)CNCc1cccc(Cl)c1	7.3	2.2	1.3	1.1	-5.6	-2.3
Cc1ccc(C2=NNC(c3ccc(Cl)cc3)=Nc3ccccc32)o1	0.2	2.9	8.8	-3.8	25.3*	-6.3
Cc1noc(C)c1NC(=O)N(C)C[C@H]1Oc2ccc(NS(=O)(=O)c3cccs3)cc2C(=O)N([C@H](C)CO)C[C@@H]1C	1.7	-1.5	-1.7	-4.5	14.9	8.0
Cc1ccc(S(=O)(=O)N2CCN(C(=O)Cn3c(=O)cnc4ccccc43)CC2)cc1	4.6	-13.5	-7.4	1.2	-5.2	7.9
O=C(NCCCN1CCCC1)c1[nH]c(C(F)(F)F)nc1-c1ccccc1	0.8	2.9	-13.9	2.8	6.8	-2.7
CN(C)CCCN1c2ccccc2CCc2ccc(Cl)cc21	4.8	-19.1	72.2*	0.0	-16.7	92.0*
C=C(C)CSc1nncn1/N=C/c1ccc(OC)cc1	2.0	1.5	5.9	7.1	30.4*	-7.8
c1ccc(COc2ccc(OCCCN3CCCC3)cc2)cc1	4.0	-17.0	8.8	-5.5	-24.6	8.6
CCn1c(C)c(C(C)=O)c(N2CCN(c3ccc(F)cc3)CC2)nc1=S	2.0	13.5	5.3	-5.6	11.1	1.9
Cn1ccnc1C1CCCCN1Cc1nc(Cc2cccc(C(F)(F)F)c2)no1 (stereo not given)	2.8	-15.5	38.6*	-11.3	-21.3	-4.7
CN(C)CC#CCC(O)(c1ccccc1)C1CCCCC1 (stereo not given)	2.7	-30.6	92.5*	-16.2	-16.9	95.5*
CC(C)=CCC[C@H](C)C[C@@H]1Cc2[nH][nH]c(=O)c2[C@@H](c2ccc(F)cc2)O1	-0.3	4.1	5.0	0.9	5.8	3.4
SMILES	CHRM4 agonist	M5 PAM	CHRM4 antagonist	M5 ag	CHRM4 PAM	CHRM5 antagonist
O=C(NCc1ccncc1)C(=O)NCC1OCCN1S(=O)(=O)c1ccccc1 (stereo not given)	0.7	1.8	-12.1	0.6	1.9	-1.3
CC(C)CNC(=O)C1(C)CCCN1C(=O)Cc1cccc2ccccc12 (stereo not given)	0.5	-0.4	-4.8	0.5	3.7	4.3
CCc1nnc(NC(=O)CCN(c2cc(C)cc(C)c2)S(=O)(=O)c2ccc(Cl)cc2)s1	1.5	19.2*	-15.0	6.4	17.9	10.7
CC(=O)Nc1cccc(NC(=O)C2CCCN2C(=O)Nc2cccc(F)c2)c1 (stereo not given)	0.2	20.7*	-6.7	0.6	8.9	-20.2
Cc1cc(C)c(C#N)c(SCC(=O)c2cccs2)n1	4.9	-7.3	36.8*	-6.1	75.4*	6.5
Cc1ccc(S(=O)(=O)N2CC3C(=O)C[C@@H](c4ccccc4)N(S(=O)(=O)c4cccc(Cl)c4)C3CC2c2ccccc2)cc1 (stereo not given in full)	4.2	-5.3	5.6	1.1	-5.9	0.8
CCCCCc1ccc(C(=O)CCC(=O)OCC(=O)N(CC)c2c(N)n(Cc3ccccc3)c(=O)[nH]c2=O)cc1	0.8	-0.8	-1.4	-3.4	-1.5	0.9
CCOC(=O)C1CCN(C(=O)Cn2cnc3sc(C)c(S(=O)(=O)N4CCOCC4)c3c2=O)CC1	1.8	-2.3	-10.0	-4.8	-0.7	13.5
COc1ccc(Nc2nc(N3CCCC3)c3ccccc3n2)cc1	5.4	-3.6	6.3	-1.8	1.4	6.3
CC(=O)Nc1ccc(Sc2ccc([N+](=O)[O-])o2)cc1	-0.4	-10.2	3.8	-3.4	5.3	14.1
Clc1cccc(-c2ccc(-c3nc4ccccn4c3NCc3ccccc3)cc2)c1	5.9	-16.7	29.4*	0.2	-8.9	13.7
Cc1sc2ncnc(N3CCC(C(=O)N4CC(C)SC4=Nc4ccc(Cl)cc4)CC3)c2c1C (stereo not given)	2.3	-13.1	-21.1	2.5	4.5	6.7
CN1CCS/C1=C/C=C1\SC(=S)N(CC(=O)O)C1=O	15.3	-7.4	9.1	31.2*	-9.1	4.6
Cc1cccc(C)c1-n1c(C)cc(/C=C2\NC(=O)NC2=O)c1C	0.0	-0.1	1.0	-2.4	35.5*	-3.5
O=C(O)C(c1ccccc1)N1C(=O)/C(=C\c2ccc(O)c(O)c2)SC1=S (stereo not given)	35.0*	-6.8	15.4	16.6	-23.1	2.1
C=CCc1cccc(/C=N/n2cnnc2)c1O	1.4	0.4	13.3	2.2	40.7*	-1.6
O=C(NC1CCCC1)C(c1ccccc1)n1c(-c2cccs2)nc2ccccc21 (stereo not given)	0.3	0.0	6.2	-3.7	10.2	7.2
NC(=O)CN1CCOCCOCCN(CC(N)=O)CCOCCOCC1	0.3	5.1	100.5*	0.9	3.0	-4.9
CC(=O)c1cc2c(cc1NS(=O)(=O)c1ccccc1)OCO2	1.7	-5.4	29.9*	-7.1	-10.3	14.1
